Results on 1 molecule are retold here after ChEMBL document CHEMBL4017517, “Small Molecule Inhibitors Simultaneously Targeting Cancer Metabolism and Epigenetics: Discovery of Novel Nicotinamide Phosphoribosyltransferase (NAMPT) and Histone Deacetylase (HDAC) Dual Inhibitors” (J Med Chem, 2017).

The source made the active and inactive calls. The calls are words filed in the database; no cut-off is given here.

The species entered for one series is Homo sapiens. Kind of series: Inhibition of HDAC in human HCT116 cells assessed as increase in acetylated histone H3 level after 24 hrs by Western blot analysis. Type of series: cell-based. Put shortly: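 HCT116 cells treated at 1 and 5 μM for 24 h; DMSO-volume control. PBS-washed, RIPA-lysed on ice 30 min, centrifuged 12000 × g 15 min at 4 °C. 30 μg protein separated by SDS-PAGE, blotted to PVDF, blocked 5% BSA 2 h. Incubated with acetyl-histone H3 or H4 primary antibody overnight at 4 °C, then secondary antibody; infrared imaging.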
A general note: In western blotting, separated proteins are transferred to a membrane and probed.

For series [1], the target named is T1, Protein deacetylase HDAC6 (Homo sapiens, UniProt Q9UBN7).
T1 sequence (Q9UBN7 whole entry): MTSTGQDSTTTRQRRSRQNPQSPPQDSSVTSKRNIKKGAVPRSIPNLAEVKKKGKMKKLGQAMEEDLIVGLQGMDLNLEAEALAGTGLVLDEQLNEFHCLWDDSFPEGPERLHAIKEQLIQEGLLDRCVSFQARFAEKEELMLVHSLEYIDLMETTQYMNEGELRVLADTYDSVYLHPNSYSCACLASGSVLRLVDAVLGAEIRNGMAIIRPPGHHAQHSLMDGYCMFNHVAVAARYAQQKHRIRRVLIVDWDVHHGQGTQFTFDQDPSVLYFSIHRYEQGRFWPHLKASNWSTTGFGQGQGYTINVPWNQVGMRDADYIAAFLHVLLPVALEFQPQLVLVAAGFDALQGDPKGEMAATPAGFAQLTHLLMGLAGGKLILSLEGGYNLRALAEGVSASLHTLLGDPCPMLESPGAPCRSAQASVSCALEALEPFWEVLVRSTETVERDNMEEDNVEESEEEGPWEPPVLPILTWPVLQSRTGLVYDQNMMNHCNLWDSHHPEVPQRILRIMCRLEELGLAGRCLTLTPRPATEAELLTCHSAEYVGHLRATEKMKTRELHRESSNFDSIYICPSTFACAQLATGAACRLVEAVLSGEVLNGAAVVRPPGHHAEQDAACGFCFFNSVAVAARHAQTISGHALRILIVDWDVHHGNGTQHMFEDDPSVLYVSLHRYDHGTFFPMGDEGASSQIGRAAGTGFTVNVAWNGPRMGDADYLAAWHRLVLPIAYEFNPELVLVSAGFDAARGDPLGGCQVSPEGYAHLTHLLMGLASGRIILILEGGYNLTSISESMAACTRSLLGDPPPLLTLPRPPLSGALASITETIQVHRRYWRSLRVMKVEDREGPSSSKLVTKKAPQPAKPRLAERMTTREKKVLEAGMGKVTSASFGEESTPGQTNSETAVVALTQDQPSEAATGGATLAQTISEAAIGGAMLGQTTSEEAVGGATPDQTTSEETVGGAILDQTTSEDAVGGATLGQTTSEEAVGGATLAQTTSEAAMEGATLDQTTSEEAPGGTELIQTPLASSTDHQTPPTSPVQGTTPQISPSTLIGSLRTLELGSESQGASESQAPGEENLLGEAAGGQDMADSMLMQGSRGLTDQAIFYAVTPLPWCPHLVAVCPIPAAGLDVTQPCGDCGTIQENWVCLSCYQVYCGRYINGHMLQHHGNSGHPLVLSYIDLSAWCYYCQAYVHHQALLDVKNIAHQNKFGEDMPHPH
Put plainly: Inhibition of human recombinant HDAC6 expressed in Baculovirus infected Sf9 cells using Ac-Leu-Gly-Lys(Ac)-AMC as substrate preincubated for 5 mins followed by substrate addition measured after 30 mins by fluorescence assay.

The test system of series [2] is HCT-116. Put plainly: cells. In kind it is functional, cell-based. To be noted: Homo sapiens, HCT-116, 72 h.
In another series the test system is Rattus norvegicus. Put plainly: Volume of distribution at steady state in Sprague-Dawley rat at 2 mg/kg, ip. Type of series: ADME, organism-based. The note with it: in vivo. Put shortly: (§1)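 Sprague-Dawley rats given a single ip dose of 2 mg/kg. Plasma concentration–time profile used to derive terminal half-life, Cmax, plasma clearance and Vss.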
Series [3] is described as follows: Terminal half life in Sprague-Dawley rat at 2 mg/kg, ip. In kind it is ADME, organism-based. The note with it: in vivo, read-out: beta t1/2 (converted). In outline:
as §1

The test system of series [4] is HCT-116. Kind of series: Induction of apoptosis in human HCT116 cells assessed as necrotic cells at 5 uM after 72 hrs by Annexin V-FITC/propidium iodide staining-based flow cytometric analysis (reference value: 1.25%). In kind it is functional. In outline:
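HCT116 cells seeded at 5×10^5 cells/mL in six-well plates, treated at 5 μM for 72 h alongside vehicle. Cells trypsinized, washed twice in cold PBS, and resuspended in 1× binding buffer. Stained with annexin V-FITC 15 min at room temperature, then PI 15 min in dark, then flow cytometry.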

As a reminder, the IC50 is the concentration that inhibits the measured activity by half. With `Nc1ccccc1NC(=O)c1ccc(Cn2cc(-c3ccc(C(=O)NCc4cccnc4)cc3)nn2)cc1`, in the series listed under Homo sapiens, the inhibition entry is “Active”. The half-maximal inhibitory concentration (IC50) was > 100 µM in series [1] and 2.4 µM in the series on HCT-116 [2]. In the series on Rattus norvegicus, this molecule had a Vdss of 6.229 L/kg. The half-life in series [3] is 1.8 h. The Activity in the series on HCT-116 [4] stood at 2.43%.
